Data on ten compounds can be found in ChEMBL document CHEMBL2086299, “Melanogenesis inhibitory and fibroblast proliferation accelerating effects of noroleanane- and oleanane-type triterpene oligoglycosides from the flower buds of Camellia japonica” (2012).

The nature of experiment [1]: Induction of proliferation of neonatal skin fibroblasts assessed as protein content per well at 10 uM after 48 hrs by […] relative to control. It counts as functional, Homo sapiens, Skin fibroblast. Put shortly:
(§1)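 Normal human neonatal skin fibroblasts NB1RGB seeded 5.0 × 10^4 cells/well in 96-well plates. Exposed 48 h to compound (DMSO, final 0.1%). Cellular protein content determined by BCA protein assay and expressed as % of vehicle control.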

Experiment [2] is described as follows: Antiproliferative activity against mouse B16-4A5 cells at 5 uM after 72 hrs by WST-8 assay. Format: functional. Put shortly:
(§2)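 Murine B16 melanoma 4A5 cells (DMEM 4.5 g/L glucose, 10% FBS) seeded 5.0 × 10^4 cells/well in 96-well plates and cultured 24 h. Then 72 h with 1 mM theophylline plus compound (DMSO, final 0.1%). Cells washed with PBS, WST-8 formazan read at 450 nm (ref 655 nm). Inhibition (%) = [(A − B)/A] × 100 versus vehicle. Mean ± SEM, n = 4.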
Background: Formazan colour is commonly taken as a measure of viable cells.

A short description of experiment [3]: Antiproliferative activity against mouse B16-4A5 cells at 10 uM after 72 hrs by WST-8 assay. Format: functional. The method in brief:
as §2

Experiment [4] in a line: Antiproliferative activity against mouse B16-4A5 cells at 20 uM after 72 hrs by WST-8 assay. Format: functional. The method in brief:
as §2

The nature of experiment [5]: Inhibition of melanogenesis in theophylline-stimulated mouse B16-4A5 cells at 20 uM after 72 hrs by microplate reader. Also on record: scale not given: the % may be the effect or the level left. Format: functional. The method in brief:
(§3)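 B16 melanoma 4A5 cells seeded 2.0 × 10^4 cells/well in 24-well plates and cultured 24 h. Then 72 h with compound plus 1 mM theophylline (DMSO, final 0.1%). Cells trypsin/EDTA-harvested, washed, lysed in 1 M NaOH (80 °C, 30 min). Lysate melanin read by OD at 405 nm (ref 655 nm). Inhibition (%) = [(A − B)/A] × 100 versus vehicle. Mean ± SEM, n = 4.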

The nature of experiment [6]: Induction of proliferation of neonatal skin fibroblasts assessed as WST-8 formazan accumulation per well at 10 uM after 48 hrs by WST-8 assay relative to control. It counts as functional, Homo sapiens, Skin fibroblast. Put shortly:
(§4)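 Normal human neonatal skin fibroblasts NB1RGB (DMEM 1 g/L glucose, 10% FBS, 37 °C, 5% CO2) seeded 5.0 × 10^4 cells/well in 96-well plates. Incubated 48 h with compound (DMSO, final 0.1%). Water-soluble WST-8 formazan read at 450 nm (ref 655 nm) and expressed as % of vehicle control.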

Experiment [7] is described as follows: Inhibition of melanogenesis in theophylline-stimulated mouse B16-4A5 cells at 5 uM after 72 hrs by microplate reader. It counts as functional. Also on record: scale not given: the % may be the effect or the level left. The method in brief: as §3
A short description of experiment [8]: Inhibition of melanogenesis in theophylline-stimulated mouse B16-4A5 cells at 10 uM after 72 hrs by microplate reader. It counts as functional. Also on record: scale not given: the % may be the effect or the level left. Put shortly: as §3
Experiment [9] can be described thus: Induction of proliferation of neonatal skin fibroblasts assessed as WST-8 formazan accumulation per well at 20 uM after 48 hrs by WST-8 assay relative to control. Format: functional, Homo sapiens, Skin fibroblast. Put shortly:
as §4

The nature of experiment [10]: Induction of proliferation of neonatal skin fibroblasts assessed as protein content per well at 20 uM after 48 hrs […] relative to control. It counts as functional, Homo sapiens, Skin fibroblast. The method in brief:
as §1

The nature of experiment [11]: Induction of proliferation of neonatal skin fibroblasts assessed as WST-8 formazan accumulation per well at 5 uM after 48 hrs by WST-8 assay relative to control. It counts as functional, Homo sapiens, Skin fibroblast. The method in brief:
as §4

A short description of experiment [12]: Induction of proliferation of neonatal skin fibroblasts assessed as protein content per well at 5 uM after 48 hrs by […] relative to control. Format: functional, Homo sapiens, Skin fibroblast. The method in brief:
as §1

Experiment [13] is described as follows: Induction of proliferation of neonatal skin fibroblasts assessed as protein content per well at 50 uM after 48 hrs by […] relative to control. It counts as functional, Homo sapiens, Skin fibroblast. The method in brief:
as §1

Experiment [14] is described as follows: Induction of proliferation of neonatal skin fibroblasts assessed as WST-8 formazan accumulation per well at 50 uM after 48 hrs by WST-8 assay relative to control. Format: functional, Homo sapiens, Skin fibroblast. The method in brief:
as §4

Take `CC1(C)CC[C@]2(O)[C@H](O)C[C@]3(C)C(=CC[C@@H]4[C@@]5(C)CC[C@H](O[C@@H]6O[C@H](C(=O)O)[C@@H](O)[C@H](O[C@@H]7O[C@H](CO)[C@H](O)[C@H](O)[C@H]7O[C@@H]7O[C@H](CO)[C@@H](O)[C@H](O)[C@H]7O)[C@H]6O[C@@H]6O[C@H](CO)[C@H](O)[C@H](O)[C@H]6O)C(C)(C)[C@@H]5CC[C@]43C)[C@@H]2C1` (relative stereo): the Activity in [1] is given as 110.6%; in experiment [2], 1.9%; in [3], 4.3%; in experiment [4] it was 13.3%; in experiment [5], 23.3%; in experiment [6], 110%. Also, the Activity in experiment [7] worked out at 21.9%; in experiment [8], 16.7%; in experiment [9], 116.2%; in [10], 114.9%; in experiment [11], 108.3%; in [12], 113.9%.
For `C/C=C(\C)C(=O)O[C@H]1CC(C)(C)C[C@H]2C3=CC[C@@H]4[C@@]5(C)CC[C@H](O[C@@H]6O[C@H](C(=O)O)[C@@H](O)[C@H](O[C@@H]7O[C@H](CO)[C@H](O)[C@H](O)[C@H]7O[C@@H]7O[C@@H](C)[C@H](O)[C@@H](O)[C@H]7O)[C@H]6O[C@@H]6O[C@H](CO)[C@@H](O)[C@H](O)[C@H]6O)C(C)(C)[C@@H]5CC[C@@]4(C)[C@]3(C)[C@@H](O)[C@@H](O)[C@@]12CO` [SASANQUASAPONIN II], the Activity in [13] was determined as 48.9%; in experiment [1] it was 53.9%; in experiment [14], 16.5%; in experiment [6], 16.8%.
The matching figures for `C/C=C(/C)C(=O)O[C@H]1CC(C)(C)C[C@H]2C3=CC[C@@H]4[C@@]5(C)CC[C@H](O[C@@H]6O[C@H](C(=O)O)[C@@H](O)[C@H](O[C@@H]7O[C@H](CO)[C@H](O)[C@H](O)[C@H]7O[C@@H]7O[C@@H](C)[C@H](O)[C@@H](O)[C@H]7O)[C@H]6O[C@@H]6O[C@H](CO)[C@@H](O)[C@H](O)[C@H]6O)C(C)(C)[C@@H]5CC[C@@]4(C)[C@]3(C)[C@@H](O)[C@@H](O)[C@@]12CO` [SASANQUASAPONIN III]: 48.8%, 48.6%, 16.8% and 16.6%.
Turning to `CC1(C)CC[C@]2(C=O)[C@H](O)C[C@]3(C)C(=CC[C@@H]4[C@@]5(C)CC[C@H](O[C@@H]6O[C@H](C(=O)O)[C@@H](O)[C@H](O[C@@H]7O[C@H](CO)[C@H](O)[C@H](O)[C@H]7O[C@@H]7O[C@H](CO)[C@@H](O)[C@H](O)[C@H]7O)[C@H]6O[C@@H]6O[C@H](CO)[C@H](O)[C@H](O)[C@H]6O)C(C)(C)[C@@H]5CC[C@]43C)[C@@H]2C1` (relative stereo), the Activity in experiment [1] was determined as 120.3%; in [2], 17.4%; in experiment [3], 55%; in [4] it was 52.8%; in experiment [5], 91.6%; in experiment [6], 102.5%. Besides, the Activity is on record as -19.7% in experiment [7]; 16.3% in [8]; 102.2% in experiment [9]; 110% in experiment [10]; 102.1% in experiment [11]; 120.4% in experiment [12].
In the case of `CC(=O)O[C@@H]1[C@H](O)[C@@H](O)[C@H](O[C@H]2[C@H](O[C@H]3CC[C@]4(C)[C@H]5CC=C6[C@@H]7CC(C)(C)CC[C@]7(O)C(=O)C[C@@]6(C)[C@]5(C)CC[C@H]4C3(C)C)O[C@H](C(=O)O)[C@@H](O)[C@@H]2O[C@@H]2O[C@H](CO)[C@H](O)[C@H](O)[C@H]2O[C@@H]2O[C@H](CO)[C@@H](O)[C@H](O)[C@H]2O)O[C@@H]1CO` [CAMELLIOSIDE B], the Activity in experiment [1] is 130%; in experiment [2] it was 11.9%; in experiment [3], 26%; in experiment [4] it was 49%; in experiment [5], 95%; in experiment [6], 121.5%. For the same compound, the Activity in experiment [7] stood at 33.1%; in experiment [8], 64.6%; in experiment [9] it was 132.1%; in experiment [10] it was 130.1%; in experiment [11] it was 111.5%; in [12], 122.3%.
With `C/C=C(\C)C(=O)O[C@H]1[C@H](OC(=O)/C(C)=C/C)[C@]2(CO)[C@H](O)[C@H](O)[C@]3(C)C(=CC[C@@H]4[C@@]5(C)CC[C@H](O[C@@H]6O[C@H](C(=O)O)[C@@H](O)[C@H](O[C@@H]7O[C@H](CO)[C@H](O)[C@H](O)[C@H]7O[C@@H]7O[C@@H](C)[C@H](O)[C@@H](O)[C@H]7O)[C@H]6O[C@@H]6O[C@H](CO)[C@@H](O)[C@H](O)[C@H]6O)C(C)(C)[C@@H]5CC[C@]43C)[C@@H]2CC1(C)C` [YUCHASAPONIN A], the Activity in experiment [13] is on record as 49.4%; in experiment [1], 45.3%; in [14] it was 16.8%; in experiment [6] it was 16.6%.
For `O.O=C1O[C@H]([C@@H](O)CO)C(O)=C1OP(=O)([O-])[O-].[Mg+2]`, the Activity in [1] stood at 109.6%; in [6] it was 123.7%; in experiment [9], 122.8%; in [10] it was 117.4%; in experiment [11], 109.2%; in experiment [12], 112.8%.
On to `CC1(C)CC[C@]2(O)C(=O)C[C@]3(C)C(=CC[C@@H]4[C@@]5(C)CC[C@H](O[C@@H]6O[C@H](C(=O)O)[C@@H](O)[C@H](O[C@@H]7O[C@H](CO)[C@H](O)[C@H](O)[C@H]7O[C@@H]7O[C@H](CO)[C@@H](O)[C@H](O)[C@H]7O)[C@H]6O[C@H]6O[C@@H](CO)[C@@H](O)[C@@H](O)[C@@H]6O)C(C)(C)C5CC[C@]43C)[C@@H]2C1` (some centres not stated) [CAMELLIOSIDE A], for which the Activity in [1] is given as 126.9%; in [2], -3.8%; in [3], 5.1%; in [4], 19.7%; in experiment [5] it was 74.9%; in [6], 114.3%. Moreover, the Activity in experiment [7] is reported as 12.1%; in experiment [8] it was 36%; in experiment [9], 113.6%; in experiment [10], 113.8%; in experiment [11] it was 114.6%; in experiment [12], 120.8%.
Turning to `CC1(C)CC[C@]2(CO)[C@H](O)C[C@]3(C)C(=CC[C@@H]4[C@@]5(C)CC[C@H](O[C@@H]6O[C@H](C(=O)O)[C@@H](O)[C@H](O[C@@H]7O[C@H](CO)[C@H](O)[C@H](O)[C@H]7O[C@@H]7O[C@H](CO)[C@@H](O)[C@H](O)[C@H]7O)[C@H]6O[C@@H]6O[C@H](CO)[C@H](O)[C@H](O)[C@H]6O)C(C)(C)[C@@H]5CC[C@]43C)[C@@H]2C1` [CAMELLIOSIDE D], the Activity in [1] was 113.1%; in experiment [2], 16.1%; in experiment [3], 16.3%; in experiment [4] it was 29.5%; in [5], 8.3%; in experiment [6], 98.6%. The Activity in experiment [7] is on record as 0.3%; in [8] it was -6.2%; in experiment [9], 108.6%; in experiment [10], 94.7%; in experiment [11], 107.6%; in experiment [12], 110.7%.
With `CCC/C=C\C(=O)O[C@H]1CC(C)(C)C[C@H]2C3=CC[C@@H]4[C@@]5(C)CC[C@H](O[C@@H]6O[C@H](C(=O)O)[C@@H](O)[C@H](O[C@@H]7O[C@H](CO)[C@H](O)[C@H](O)[C@H]7O[C@@H]7O[C@@H](C)[C@H](O)[C@@H](O)[C@H]7O)[C@H]6O[C@@H]6O[C@H](CO)[C@@H](O)[C@H](O)[C@H]6O)C(C)(C)[C@@H]5CC[C@@]4(C)[C@]3(C)[C@@H](O)[C@@H](O)[C@@]12CO` [SASANQUASAPONIN I], the Activity in experiment [13] worked out at 44.8%; in [1], 71.5%; in experiment [14], 16.4%; in experiment [6], 34.9%.
